A number with no mark means an inactive call. Inconclusive results are not listed. Calls of active or inactive are those of the source.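 How the source made its calls, unless noted: active means inhibition over a set limit, the all-compound mean plus 3 SD, in both replicate runs; inconclusive means over that limit in just one replicate run; inactive means at or under that limit in both runs.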

Experiment [1] is described as follows: OD615 S. cerevisiae growth inhibition, permissive medium, pilot counter-assay, permissive growth control for S. cerevisiae lifespan shortening project (AID 705;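 active means growth inhibition above 25% in both replicates, a cutoff set 3 SD above the mean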). To be noted: OD615, 24 h, at 10 µM, active compounds read high. In outline:
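Timing: 24 h exposure, 30 °C / Material: Saccharomyces cerevisiae strain carrying genetically modified DeaD replicative-lifespan system / Signal: OD at 615 nm / Compound: 10 µM single dose, 0.25% DMSO / Medium: SC raffinose/galactose permissive medium / Evaluation: reduction in yeast growth (OD615)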

Experiment [2] is described as follows: Restrictive medium S. cerevisiae growth inhibition, OD615, pilot screen of yeast lifespan reduction project, restrictive growth control (AID 706;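 active means growth inhibition above a set limit, 3 SD over mean compound inhibition, in both replicates, cut at about 43% in these data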;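 further: modified DeaD lifespan yeast strain shifted to restrictive glucose medium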). To be noted: OD615, 48 h, at 10 µM, active compounds read high. In outline:
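System: Engineered S. cerevisiae DeaD strain | Detection: OD615 | Buffer or medium: CSMM-D glucose medium | Doses: 10 µM compound, 0.25% DMSO | Timing: 4 h pre-growth plus 48 h compound exposure, 30 °C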

Experiment [3] is described as follows: viability gain of MRP-1-high H69AR cells under doxorubicin, pilot screen, MRP-1 activator project, CellTiter-Glo, duplicate (AID 807;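 active means viability increase at or above a cutoff of the median across tested compounds plus 3 SD, cut at about 8.5% in these data, passing the limit was not always enough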;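 further: compound pretreatment 18-22 h then 72 h combined with doxorubicin; 0% = doxorubicin alone and 100% = vehicle without doxorubicin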). To be noted: H69AR viability with doxorubicin, CellTiter-Glo luminescence; at 10 µM; active compounds read high. Background: In ATP-based viability assays light output follows the ATP content of the culture.
A short description of experiment [4]: growth suppression of beta-catenin knockout HCT116, pilot screen, human colon tumor cells (AID 823;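 active means cell viability at or below a set limit in both duplicate runs, the limit being the all-compound median minus 4 SD, cut at about 23% in these data, passing the limit was not always enough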;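 further: 0% = wells killed by 20 µM Hyamine and 100% = untreated DMSO cell wells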). To be noted: CellTiter-Glo, 60 h, at 10 µM, active compounds read low.
Experiment [5] in a line: inhibitors of the yeast RAM network, pilot screen, dse1pr::URA3 reporter, 5-FOA selection (AID 869).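 Further: 0% = DMSO wells with no growth and 100% = 10 µM 1-NA-PP1 with full growth; RAM network block rescues cells from 5-FOA so hits raise OD615 growth.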 To be noted: S. cerevisiae dse1pr::URA3 5-FOA growth, OD615, 2 d; at 10 µM; active compounds read high; strain carries analog-sensitive mutant Cbk1 kinase.
Experiment [6] can be described thus: RAM signaling pathway blockade in yeast – S. cerevisiae, Pdr1DBD-CYC8 efflux-inhibited sensitized strain, primary screen (AID 1298;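 active means RAM network inhibition above 8.4% in each of two replicates, 3 SD over the compound average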;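 further: 0% = DMSO untreated cells without growth and 100% = 10 µM 1-NA-PP1 full growth; higher means more yeast growth rescued from 5-FOA killing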). To be noted: S. cerevisiae cbk1-as DSE1-URA3 strain, 5-FOA growth OD615, 2 d; at 50 µM; active compounds read high.

What is called viability is a read-out of living cells in per cent, often relative to untreated cells. Broadly, the inhibition is the drop in the measured response relative to a control, in per cent. Regarding `COc1ccccc1-c1nc(NC(C)=O)n[nH]1`, the growth inhibition is -12.1% in experiment [1] and -8.54% in experiment [2]. In experiment [3], the viability increase is -4.21%. The viability in experiment [4] is 92.1%. In addition, in experiment [5], the inhibition was 3.42%. The RAM network inhibition in experiment [6] is 5.35%.
For `CN(C)/C=C1/Sc2ccccc2C1=O`, the growth inhibition in experiment [1] is -13.4%; in experiment [2], 10%. Further, the viability increase in experiment [3] is -3.51%. Besides, the viability in experiment [4] is 103%. Moreover, in experiment [5], the inhibition is 1.11%. Further, the RAM network inhibition in experiment [6] was -0.73%.
For `CNC(=O)C1C2C=CC3(O2)C1C(=O)N(CCOC)C3C(=O)NCc1ccc(OC)cc1` (stereo not given), the growth inhibition in experiment [1] is -11%; in experiment [2], 0.24%. For the same compound, the viability increase in experiment [3] is -1.22%. Further, the viability in experiment [4] was 96%. Moreover, the inhibition in experiment [5] was 1.67%. In experiment [6], the RAM network inhibition is 2.29%.
Regarding `C(=N\n1cnnc1)/c1ccc(N2CCOCC2)s1`, the results for the growth inhibition in experiment [1] and in experiment [2] were -13.4% and -3.46%, respectively. Moreover, in experiment [3], the viability increase is -1.47%. In experiment [4], the viability is 89.8%. In addition, in experiment [5], the inhibition was 4.36%. Further, the RAM network inhibition in experiment [6] was 8.67%.
`CCN(CC)S(=O)(=O)c1cc(Br)ccc1OC`: the growth inhibition is 9.34% in experiment [1] and -11.1% in experiment [2]. For the same compound, in experiment [3], the viability increase was -4.03%. The viability in experiment [4] is 94.8%. For the same compound, in experiment [5], the inhibition is 0.72%. Besides, the RAM network inhibition in experiment [6] was 1.97%.
Turning to `COc1ccc(NC(=O)C(c2ccc(OC)cc2)N(C)C(=O)c2cnccn2)cc1` (stereo not given), the growth inhibition in experiment [1] was 9.44%; in experiment [2], 2.07%. Further, the viability increase in experiment [3] is -2.29%. In experiment [4], the viability was 101%. For the same compound, the inhibition in experiment [5] was 2.52%. In addition, the RAM network inhibition in experiment [6] was 1.4%.
`CCOc1cccc2c1OC1(C)CC2NC(=O)N1c1cccc(Cl)c1` (stereo not given): the figures for the growth inhibition in experiment [1] and in experiment [2] were -12% and 5.29%, respectively. For the same compound, the viability increase in experiment [3] is -1.53%. Further, the viability in experiment [4] was 99.2%. The inhibition in experiment [5] is -0.045%. For the same compound, the RAM network inhibition in experiment [6] was 5.25%.
Consider `CC(C)Sc1nc(N)c2c3c(sc2n1)CN(C)CC3`, for which the results for the growth inhibition in experiment [1] and in experiment [2] were -10.7% and 9.69%, respectively. The viability increase in experiment [3] was -3.04%. For the same compound, the viability in experiment [4] is 101%. Moreover, the inhibition in experiment [5] was 1.16%. Further, in experiment [6], the RAM network inhibition was 5.2%.
Turning to `COc1ccccc1N1CCN(C2=CC(=O)CCC2)CC1`, the growth inhibition in experiment [1] is -17.3%; in experiment [2], -12.2%. For the same compound, the viability increase in experiment [3] is -1.22%. Further, in experiment [4], the viability was 100%. Besides, the inhibition in experiment [5] was 0.81%. The RAM network inhibition in experiment [6] is 2.91%.
As to `Cc1cccc(C)c1NC(=O)CSc1nnc([C@@H]2CCCN2C(=O)OC(C)(C)C)o1`, the growth inhibition in experiment [1] is -11.8%; in experiment [2], -6.59%. The viability increase in experiment [3] is -1.42%. For the same compound, the viability in experiment [4] was 96.3%. Moreover, the inhibition in experiment [5] is 2.23%. In experiment [6], the RAM network inhibition was 8.94%.
As to `CN1CCCCc2c1[nH]c1ccccc1c2=O`, the growth inhibition in experiment [1] was 8.28%; in experiment [2], 2.2%. Further, the viability increase in experiment [3] is -3.35%. The viability in experiment [4] was 95.8%. For the same compound, the inhibition in experiment [5] is 0.42%. Moreover, in experiment [6], the RAM network inhibition was -1.45%.
For `O=C(Nc1ccc2c(c1)OCCO2)c1ccc(NC(=O)C2CCCO2)cc1` (stereo not given), the growth inhibition in experiment [1] is -10.9%; in experiment [2], -3.79%. For the same compound, the viability increase in experiment [3] is -0.87%. The viability in experiment [4] is 72.7%. The inhibition in experiment [5] is 2.04%. Further, the RAM network inhibition in experiment [6] was 3.27%.
As for `c1cncc(CNc2c3c(nc4nnnn24)CCCC3)c1`, the results for the growth inhibition in experiment [1] and in experiment [2] were -7.77% and -8.93%, respectively. Also, the viability increase in experiment [3] was -2.59%. Further, the viability in experiment [4] is 90%. For the same compound, the inhibition in experiment [5] was 0.45%. Besides, the RAM network inhibition in experiment [6] was -0.36%.
With `COC(=O)c1cc(=O)n(Cc2ccco2)c(=Nc2ccc(F)c(Cl)c2)s1`, the growth inhibition in experiment [1] was -17.1%; in experiment [2], -11.1%. The viability increase in experiment [3] was -8.24%. Moreover, the viability in experiment [4] was 9.25% (active). Besides, the inhibition in experiment [5] is 2.19%. For the same compound, the RAM network inhibition in experiment [6] was 10.1%.
Consider `COC(=O)c1cn(NC(=O)C2CCCCC2)c(=O)c2ccccc12`, for which the growth inhibition in experiment [1] is 13.2%; in experiment [2], 6.18%. The viability increase in experiment [3] was -1.25%. Also, the viability in experiment [4] is 94.3%. In addition, the inhibition in experiment [5] was -0.16%. The RAM network inhibition in experiment [6] is 5.38%.
With `COc1ccc(C(=O)Nc2ccccc2-c2nnn(CC(=O)NCc3ccco3)n2)cc1`, the growth inhibition in experiment [1] is -1.97%; in experiment [2] it was 10%. In experiment [3], the viability increase is -2.04%. Also, the viability in experiment [4] was 78%. Also, the inhibition in experiment [5] is 4.12%. Besides, the RAM network inhibition in experiment [6] was 7.41%.
With `CN1c2ccccc2-c2nc3ccccc3n2C1c1ccccn1` (stereo not given), the growth inhibition in experiment [1] is -1.57%; in experiment [2], -3.9%. Moreover, the viability increase in experiment [3] was -3.85%. The viability in experiment [4] is 73.8%. For the same compound, the inhibition in experiment [5] was 0.56%. The RAM network inhibition in experiment [6] was 4.06%.
For the compound `O=C(CN1CCN(c2ccccn2)CC1)Nc1cccc(C(F)(F)F)c1`, the growth inhibition in experiment [1] was -3.17%; in experiment [2], 5.07%. In addition, the viability increase in experiment [3] is -1.96%. In experiment [4], the viability was 97.9%. In addition, the inhibition in experiment [5] was 2.27%. In experiment [6], the RAM network inhibition is 2.45%.
Take `C=C(C)Cn1c(CCNC(=O)CCC)nc2ccccc21`: the figures for the growth inhibition in experiment [1] and in experiment [2] were -9.26% and -10.3%, respectively. The viability increase in experiment [3] was -0.98%. In addition, the viability in experiment [4] is 99.1%. In addition, the inhibition in experiment [5] was 1.54%. Moreover, the RAM network inhibition in experiment [6] was 2.19%.
Turning to `Cc1ccc(S(=O)(=O)c2nc(-c3ccc(F)cc3)oc2SCC(N)=O)cc1`, the growth inhibition was -20.8% in experiment [1] and 0.745% in experiment [2]. Further, in experiment [3], the viability increase is -2.75%. The viability in experiment [4] is 100%. Besides, the inhibition in experiment [5] is 1.27%. Besides, in experiment [6], the RAM network inhibition is 1.2%.

The record behind these values is PubChem BioAssay.
